These results are taken from ChEMBL document CHEMBL1649282, “OXA-143, a novel carbapenem-hydrolyzing class D beta-lactamase in Acinetobacter baumannii” (2009).

Common to all, as to assay type: functional
The test system of test [1] is Acinetobacter baumannii. Kind of test: Antimicrobial activity against Acinetobacter baumannii […] by Etest method in presence of 4 ug/ml beta-lactamase inhibitor clavulanic acid. In a few lines: (§1)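 Etest MICs were read following the manufacturer's instructions. A. baumannii 135040 is a blood-culture clinical isolate from a Brazilian ICU (2004); A. baumannii ATCC 19606 served as the reference strain.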

The test system of test [2] is Escherichia coli. As to the kind of experiment: Antimicrobial activity against Escherichia coli TOP10 by Etest method. In a few lines: (§2)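 MICs of β-lactams determined by Etest following the manufacturer's instructions. Reference strains A. baumannii ATCC 19606 and E. coli TOP10 were tested alongside transformants carrying the cloned blaOXA-143: ATCC 19606 with pPH98 and TOP10 with pPH-1. For pPH-1 constructs, TOP10 transformants were selected on 50 μg/ml amoxicillin plus 30 μg/ml kanamycin.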

Test [3] deals with Acinetobacter baumannii. Kind of test: Antimicrobial activity against Acinetobacter baumannii […] by Etest method. Summed up: as §1
In test [4] the test system is Escherichia coli. As to the kind of experiment: Antimicrobial activity against Escherichia coli TOP10 by Etest method in presence of 4 ug/ml beta-lactamase inhibitor clavulanic acid. In a few lines: (§3)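 Susceptibility was read by Etest, following the manufacturer's instructions. E. coli TOP10 without plasmid served as the reference host strain.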
Test [5] has as its system Escherichia coli. Kind of test: Antimicrobial activity against Escherichia coli TOP10 harboring plasmid PH1 by Etest method. In a few lines: as §2
Test [6] deals with Acinetobacter baumannii. Kind of test: Antimicrobial activity against Acinetobacter baumannii ATCC 19606 by Etest method in presence of 4 ug/ml beta-lactamase inhibitor clavulanic acid. The note with it: ATCC 19606 = CIP 70.34 = JCM 6841. Summed up: as §1
In test [7] the test system is Acinetobacter baumannii. Kind of test: Antimicrobial activity against Acinetobacter baumannii ATCC 19606 harboring plasmid PH98 by Etest method. Particulars: ATCC 19606 = CIP 70.34 = JCM 6841. In a few lines:
as §2

The test system of test [8] is Escherichia coli. As to the kind of experiment: Antimicrobial activity against Escherichia coli TOP10 harboring plasmid PH1 by Etest method in presence of 4 ug/ml beta-lactamase inhibitor clavulanic acid. Summed up: as §2
The test system of test [9] is Acinetobacter baumannii. Kind of test: Antimicrobial activity against Acinetobacter baumannii ATCC 19606 by Etest method. Particulars: ATCC 19606 = CIP 70.34 = JCM 6841. In a few lines:
as §2

Test [10] relates to Acinetobacter baumannii. Kind of test: Antimicrobial activity against Acinetobacter baumannii ATCC 19606 harboring plasmid PH98 by Etest method in presence of 4 ug/ml beta-lactamase inhibitor clavulanic acid. The note with it: ATCC 19606 = CIP 70.34 = JCM 6841. In a few lines: as §2
Test [11] deals with Acinetobacter baumannii. As to the kind of experiment: Antimicrobial activity against Acinetobacter baumannii ATCC 19606 harboring plasmid PH98 by Etest method in presence of 4 ug/ml beta-lactamase inhibitor Tazobactam. Particulars: ATCC 19606 = CIP 70.34 = JCM 6841. In a few lines:
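Susceptibility by Etest, run according to the manufacturer's instructions. The recipient strain is A. baumannii ATCC 19606 carrying recombinant plasmid pPH98. The same strain without the plasmid served as the reference. MICs for this strain were also determined by agar dilution following CLSI guidelines.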

In test [12] the test system is Escherichia coli. Kind of test: Antimicrobial activity against Escherichia coli TOP10 by Etest method in presence of 4 ug/ml beta-lactamase inhibitor Tazobactam. In a few lines: as §3
Test [13] relates to Acinetobacter baumannii. As to the kind of experiment: Antimicrobial activity against Acinetobacter baumannii ATCC 19606 by Etest method in presence of 4 ug/ml beta-lactamase inhibitor Tazobactam. Particulars: ATCC 19606 = CIP 70.34 = JCM 6841. Summed up: as §1
Test [14] deals with Escherichia coli. As to the kind of experiment: Antimicrobial activity against Escherichia coli TOP10 harboring plasmid PH1 by Etest method in presence of 4 ug/ml beta-lactamase inhibitor Tazobactam. Summed up:
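Susceptibility was read by Etest, following the manufacturer's instructions. The test strain was E. coli TOP10 carrying recombinant plasmid pPH-1, which expresses blaOXA-143 from A. baumannii clinical isolate 135040 at a high level. The gene was introduced by Zero Blunt TOPO cloning, and transformants were selected on 50 μg/ml amoxicillin plus 30 μg/ml kanamycin.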

Test [15] deals with Acinetobacter baumannii. As to the kind of experiment: Antimicrobial activity against Acinetobacter baumannii […] by Etest method in presence of 4 ug/ml beta-lactamase inhibitor Tazobactam. In a few lines: as §1

Values after ≈ are worked out from the molar mass of the structure shown. A value given as a limit tells only on which side of the number the result lay.

As to `CC1(C)S[C@@H]2[C@H](NC(=O)[C@H](N)c3ccc(O)cc3)C(=O)N2[C@H]1C(=O)O` [AMOXICILLIN], the MIC is more than 256 µg/mL in test [1]; 4 µg/mL (≈ 10.9 µM) in [2]; more than 256 µg/mL in test [3]; 4 µg/mL in [4]; more than 512 µg/mL in test [5]; 8 µg/mL in test [6]. Moreover, the MIC in test [7] was more than 256 µg/mL; in [8], more than 512 µg/mL; in test [9] it was 32 µg/mL (≈ 87.6 µM); in test [10], more than 256 µg/mL.

In the case of `CO/N=C(\C(=O)N[C@@H]1C(=O)N2C(C(=O)[O-])=C(C[N+]3(C)CCCC3)CS[C@H]12)c1csc(N)n1` [CEFEPIME], the MIC was 4 µg/mL (≈ 8.32 µM) in test [3], 0.12 µg/mL (≈ 0.25 µM) in [5], 2 µg/mL (≈ 4.16 µM) in [7] and 1 µg/mL (≈ 2.08 µM) in test [9].

Turning to `CO/N=C(\C(=O)N[C@@H]1C(=O)N2C(C(=O)O)=C(COC(C)=O)CS[C@H]12)c1csc(N)n1` [CEFOTAXIME], the MIC is 0.12 µg/mL (≈ 0.263 µM) in test [2]; more than 256 µg/mL in test [3]; 0.12 µg/mL (≈ 0.263 µM) in test [5]; 16 µg/mL (≈ 35.1 µM) in test [7]; 8 µg/mL (≈ 17.6 µM) in test [9].

Turning to `CC(C)(O/N=C(\C(=O)N[C@@H]1C(=O)N2C(C(=O)[O-])=C(C[n+]3ccccc3)CS[C@H]12)c1csc(N)n1)C(=O)O` [CEFTAZIDIME], the MIC in [2] was 0.06 µg/mL (≈ 0.11 µM); in test [3] it was 256 µg/mL (≈ 468 µM); in test [5] it was 0.12 µg/mL (≈ 0.22 µM); in test [7], 2 µg/mL (≈ 3.66 µM); in test [9], 2 µg/mL (≈ 3.66 µM).

Regarding `C[C@@H](O)[C@H]1C(=O)N2C(C(=O)O)=C(SCCNC=N)C[C@H]12` [IMIPENEM ANHYDROUS], the MIC in test [3] is more than 32 µg/mL; in test [5], 2 µg/mL (≈ 6.68 µM); in test [7], 32 µg/mL (≈ 107 µM); in test [9] it was 0.19 µg/mL (≈ 0.635 µM).

For the molecule `C[C@@H](O)[C@H]1C(=O)N2C(C(=O)O)=C(S[C@@H]3CN[C@H](C(=O)N(C)C)C3)[C@H](C)[C@H]12` [MEROPENEM], the MIC was 0.12 µg/mL (≈ 0.313 µM) in test [2]; more than 32 µg/mL in [3]; 2 µg/mL (≈ 5.22 µM) in test [5]; 32 µg/mL (≈ 83.4 µM) in test [7]; 0.19 µg/mL (≈ 0.495 µM) in test [9].

With `CCN1CCN(C(=O)N[C@@H](C(=O)N[C@@H]2C(=O)N3[C@@H]2SC(C)(C)[C@@H]3C(=O)O)c2ccccc2)C(=O)C1=O` [PIPERACILLIN], the MIC was 8 µg/mL in test [11]; 1 µg/mL (≈ 1.93 µM) in test [2]; 0.5 µg/mL in test [12]; more than 256 µg/mL in [3]; 4 µg/mL in test [13]; 8 µg/mL (≈ 15.5 µM) in test [5]. The MIC in [14] was 2 µg/mL; in test [7], 16 µg/mL (≈ 30.9 µM); in test [15], more than 256 µg/mL; in test [9], 4 µg/mL (≈ 7.73 µM).

As to `CC1(C)S[C@@H]2[C@H](NC(=O)[C@H](C(=O)O)c3ccsc3)C(=O)N2[C@H]1C(=O)O` [TICARCILLIN], the MIC in [2] is 4 µg/mL (≈ 10.4 µM); in test [3], more than 256 µg/mL; in [5], 128 µg/mL (≈ 333 µM); in [7] it was more than 256 µg/mL; in test [9], 4 µg/mL (≈ 10.4 µM).
